Test results taken from ChEMBL document CHEMBL1152965, “Synthesis and in vitro antiplasmodial evaluation of 4-anilino-2-trichloromethylquinazolines” (Bioorg Med Chem, 2009).

How the values were obtained:
[1] = system: Plasmodium falciparum; test: Antimalarial activity as reduced parasitaemia after 48 hrs against chloroquine, pyrimethamine and proguanil-resistant Plasmodium falciparum W2 infected in type A+ human erythrocytes by flow cytometry; type: functional, organism-based; conditions: W2, 48 h
[2] = system: K562; test: Cytotoxicity against human K562 cells after 72 hrs by flow cytometry; type: cell-based; conditions: K562, 72 h
Outline: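 Chemosensitive K562 subline, late log phase, in phenol-red-free RPMI with 10% serum. Compound range added in duplicate (DMSO <0.5%). After 72 h at 37 °C, 6% CO₂, cells stained with propidium iodide and live cells in a 100 µL sample counted by flow cytometry. IC50 from non-linear regression of dose-response curves, mean of three independent experiments.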

[3] = system: HepG2; test: Cytotoxicity against human HepG2 cells after 72 hrs by MTT assay; type: cell-based; conditions: HepG2, 72 h
Outline: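 HepG2 cells plated in RPMI with 10% FBS and grown 24 h, then exposed to a range of compound concentrations for 72 h at 37 °C, 6% CO₂. MTT (5 mg/mL stock) added for 2 h, formazan dissolved in DMSO and read at 570 nm against 630 nm. Viability expressed as percent of untreated control. CC50 taken from the dose-response curve.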

[4] = Selectivity index, ratio of IC50 for human K562 cells to IC50 for chloroquine, pyrimethamine and proguanil-resistant Plasmodium falciparum W2; type: toxicity, cell-based; conditions: K562 cells (cytotoxicity) versus Plasmodium falciparum W2, read-out: Ratio IC50
Outline: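 SI = K562 IC50 / W2 IC50. Live cells counted by flow cytometry after propidium iodide stain. IC50 by non-linear regression, mean of three independent experiments.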

[5] = Selectivity index, ratio IC50 for human HepG2 cells to IC50 for chloroquine, pyrimethamine and proguanil-resistant Plasmodium falciparum W2; type: functional
Outline: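 SI = HepG2 IC50 / W2 IC50. MTT 2 h, formazan dissolved in DMSO, absorbance 570 nm (ref 630 nm). Viability as % of untreated control, IC50 from dose-response curve.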

[6] = system: Leishmania donovani; test: Antileishmanial activity against Leishmania donovani HOM/IN/01/2001 promastigotes after 72 hrs by flow cytometry; type: functional, organism-based; conditions: HOM/IN/01/2001, 72 h
Outline: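 GFP-transfected promastigotes, log phase, in M199 with 10% FCS and 500 µg/mL G418, seeded at 10⁵ parasites/mL. Compounds in DMSO (final <0.5% v/v) added in duplicate over a concentration range. Incubated 72 h at 27 °C.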

IC50 [6] [µM]	Compound	IC50 [1] [µM]	IC50 [2] [µM]	IC50 [3] [µM]	selectivity ratio [4]	Ratio IC50 [5]
	ClC(Cl)(Cl)c1nc(Nc2cccc3ccccc23)c2ccccc2n1	6	5	15	0.8	2.5
	CN1CCN(c2nc(C(Cl)(Cl)Cl)nc3ccccc23)CC1	5.6	65	75	11.6	13.4
	Fc1ccccc1Nc1nc(C(Cl)(Cl)Cl)nc2ccccc12	9	30	10	3.3	1.1
	COc1cccc(Nc2nc(C(Cl)(Cl)Cl)nc3ccccc23)c1	4	9	0.5	2.3	0.1
	FC(F)(F)c1cc(Nc2nc(C(Cl)(Cl)Cl)nc3ccccc23)cc(C(F)(F)F)c1	3	10	3	3.3	1
	O=[N+]([O-])c1ccccc1Nc1nc(C(Cl)(Cl)Cl)nc2ccccc12	3	> 60	> 100	> 20	>33.3
	COc1ccccc1Nc1nc(C(Cl)(Cl)Cl)nc2ccccc12	6	60	60	10	10
	ClC(Cl)(Cl)c1nc(NC2CCCCCC2)c2ccccc2n1	5.1	> 50	19	> 9.8	3.7
	Cc1cccc(Nc2nc(C(Cl)(Cl)Cl)nc3ccccc23)c1	2.3	9	12	3.9	5.2
	Cc1ccc(Nc2nc(C(Cl)(Cl)Cl)nc3ccccc23)cc1	2.4	6	8	2.5	3.3
	Fc1ccc(Nc2nc(C(Cl)(Cl)Cl)nc3ccccc23)cc1	5.4	> 125	> 50	> 23.1	>9.3
	Cc1nc(Nc2cccc(Cl)c2)c2ccccc2n1	55	27	40	0.5	0.7
	Cc1ccccc1Nc1nc(C(Cl)(Cl)Cl)nc2ccccc12	7	11	24	1.6	3.4
	COc1cccc2c1C(=O)c1c(O)c3c(c(O)c1C2=O)C[C@@](O)(C(=O)CO)C[C@@H]3O[C@H]1C[C@H](N)[C@H](O)[C@H](C)O1 [DOXORUBICIN]		0.06	0.2		
	CCN(CC)CCCC(C)Nc1ccnc2cc(Cl)ccc12 (stereo unspecified) [CHLOROQUINE]		32			
	Clc1ccc(Cl)c(Nc2nc(C(Cl)(Cl)Cl)nc3ccccc23)c1	1.7	> 8	30	> 4.7	17.6
	ClC(Cl)(Cl)c1nc(Nc2ccccc2)c2ccccc2n1	11	> 50	> 50	> 4.5	>4.5
	FC(F)(F)c1ccc(Nc2nc(C(Cl)(Cl)Cl)nc3ccccc23)cc1	1.6	4	6	2.5	3.8
0.08	C[C@@H]1[C@H](O)[C@@H](C)/C=C/C=C/C=C/C=C/C=C/C=C/C=C/[C@H](O[C@@H]2O[C@H](C)[C@@H](O)[C@H](N)[C@@H]2O)C[C@@H]2O[C@](O)(C[C@@H](O)C[C@@H](O)[C@H](O)CC[C@@H](O)C[C@@H](O)CC(=O)O[C@H]1C)C[C@H](O)[C@H]2C(=O)O [AMPHOTERICIN B]		17	10		
	ClC(Cl)(Cl)c1nc(N2CCOCC2)c2ccccc2n1	14.9	> 125	63	> 8.4	>2
